ChEMBL document CHEMBL1134619, “Arylcyclopropanecarboxyl guanidines as novel, potent, and selective inhibitors of the sodium hydrogen exchanger isoform-1” (J Med Chem, 2001)
Blank lines part the entries; values can stand above or below the compound they belong to.

Assays:
[1] = molecular target: Sodium/hydrogen exchanger 1 (Homo sapiens, UniProt P19634); assay: Screened in AP1 cells expressing human NHE-1 for sodium hydrogen exchange activity; assay type: functional, cell-based
Procedure, shortened: (§1)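 AP1 cell monolayers expressing the given human NHE isoform, loaded with BCECF-AM (5 µM final, 30 min, room temperature) in NaCl-HEPES pH 7.3. Acid load by NH4Cl-HEPES for 9 min, then washes in Na+-free choline buffer. Drug preincubation 7.5 min, then NaCl added (135 mM final). Fluorescence 485/444 nm excitation ratio (538 nm emission) read after 5 min, minus no-NaCl activity. IC50 from 8-point dose-response curve, mean ± SEM of several experiments.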

[2] = molecular target: T1, Sodium/hydrogen exchanger 3 (Homo sapiens, UniProt P48764); assay: Compound is screened in AP1 cells expressing human NHE-3 for sodium hydrogen exchange activity; assay type: functional, cell-based; procedure, shortened: as §1
T1 sequence (P48764 whole entry): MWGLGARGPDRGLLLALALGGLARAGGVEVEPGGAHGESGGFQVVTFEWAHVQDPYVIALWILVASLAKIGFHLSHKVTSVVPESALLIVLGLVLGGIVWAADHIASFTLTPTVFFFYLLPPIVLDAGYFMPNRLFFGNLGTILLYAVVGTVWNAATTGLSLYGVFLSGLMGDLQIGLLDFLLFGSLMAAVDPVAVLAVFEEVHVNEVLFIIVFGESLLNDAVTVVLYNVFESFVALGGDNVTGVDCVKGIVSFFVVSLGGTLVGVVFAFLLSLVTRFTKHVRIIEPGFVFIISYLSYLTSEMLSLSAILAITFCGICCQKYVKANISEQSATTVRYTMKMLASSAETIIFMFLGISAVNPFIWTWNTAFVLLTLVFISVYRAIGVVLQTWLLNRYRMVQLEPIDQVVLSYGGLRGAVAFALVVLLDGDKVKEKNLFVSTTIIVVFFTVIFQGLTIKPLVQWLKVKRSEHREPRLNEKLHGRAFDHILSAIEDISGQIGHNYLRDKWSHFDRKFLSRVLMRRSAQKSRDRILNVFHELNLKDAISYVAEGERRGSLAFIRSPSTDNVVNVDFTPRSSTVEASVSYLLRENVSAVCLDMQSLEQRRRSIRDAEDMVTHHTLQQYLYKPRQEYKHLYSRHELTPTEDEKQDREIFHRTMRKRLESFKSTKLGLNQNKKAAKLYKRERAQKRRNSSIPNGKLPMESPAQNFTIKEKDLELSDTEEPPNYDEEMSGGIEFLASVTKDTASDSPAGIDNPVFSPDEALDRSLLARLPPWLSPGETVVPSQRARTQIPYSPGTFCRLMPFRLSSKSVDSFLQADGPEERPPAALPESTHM

[3] = molecular target: T2, Sodium/hydrogen exchanger 2 (Homo sapiens, UniProt Q9UBY0); assay: Compound is screened in AP1 cells expressing human NHE-2 for sodium hydrogen exchange activity; assay type: functional, cell-based; procedure, shortened: as §1
T2 sequence (Q9UBY0 whole entry): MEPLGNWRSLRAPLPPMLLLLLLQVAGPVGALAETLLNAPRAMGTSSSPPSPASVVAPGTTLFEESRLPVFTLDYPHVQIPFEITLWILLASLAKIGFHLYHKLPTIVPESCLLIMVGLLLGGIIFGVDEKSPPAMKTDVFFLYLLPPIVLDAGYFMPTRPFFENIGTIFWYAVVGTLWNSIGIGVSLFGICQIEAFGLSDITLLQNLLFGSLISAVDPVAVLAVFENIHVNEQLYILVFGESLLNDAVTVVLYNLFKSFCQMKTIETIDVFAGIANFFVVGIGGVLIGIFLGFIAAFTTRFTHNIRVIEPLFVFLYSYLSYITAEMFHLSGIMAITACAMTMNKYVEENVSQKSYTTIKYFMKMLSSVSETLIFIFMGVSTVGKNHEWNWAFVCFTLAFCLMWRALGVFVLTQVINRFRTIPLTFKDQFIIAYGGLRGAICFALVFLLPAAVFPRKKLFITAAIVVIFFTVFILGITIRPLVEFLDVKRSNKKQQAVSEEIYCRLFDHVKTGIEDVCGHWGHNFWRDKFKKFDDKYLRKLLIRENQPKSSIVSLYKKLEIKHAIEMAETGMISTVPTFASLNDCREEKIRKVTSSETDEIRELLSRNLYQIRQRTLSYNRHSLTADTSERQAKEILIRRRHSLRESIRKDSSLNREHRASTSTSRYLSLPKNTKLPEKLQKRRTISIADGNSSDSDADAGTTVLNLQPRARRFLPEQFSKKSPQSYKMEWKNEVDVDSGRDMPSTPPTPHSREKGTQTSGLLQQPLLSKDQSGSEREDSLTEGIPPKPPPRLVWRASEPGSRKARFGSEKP

[4] = molecular target: T3, Sodium/hydrogen exchanger 5 (Homo sapiens, UniProt Q14940); assay: Compound is screened in AP1 cells expressing human NHE-5 for sodium hydrogen exchange activity; assay type: functional, cell-based; procedure, shortened: as §1
T3 sequence (Q14940 whole entry): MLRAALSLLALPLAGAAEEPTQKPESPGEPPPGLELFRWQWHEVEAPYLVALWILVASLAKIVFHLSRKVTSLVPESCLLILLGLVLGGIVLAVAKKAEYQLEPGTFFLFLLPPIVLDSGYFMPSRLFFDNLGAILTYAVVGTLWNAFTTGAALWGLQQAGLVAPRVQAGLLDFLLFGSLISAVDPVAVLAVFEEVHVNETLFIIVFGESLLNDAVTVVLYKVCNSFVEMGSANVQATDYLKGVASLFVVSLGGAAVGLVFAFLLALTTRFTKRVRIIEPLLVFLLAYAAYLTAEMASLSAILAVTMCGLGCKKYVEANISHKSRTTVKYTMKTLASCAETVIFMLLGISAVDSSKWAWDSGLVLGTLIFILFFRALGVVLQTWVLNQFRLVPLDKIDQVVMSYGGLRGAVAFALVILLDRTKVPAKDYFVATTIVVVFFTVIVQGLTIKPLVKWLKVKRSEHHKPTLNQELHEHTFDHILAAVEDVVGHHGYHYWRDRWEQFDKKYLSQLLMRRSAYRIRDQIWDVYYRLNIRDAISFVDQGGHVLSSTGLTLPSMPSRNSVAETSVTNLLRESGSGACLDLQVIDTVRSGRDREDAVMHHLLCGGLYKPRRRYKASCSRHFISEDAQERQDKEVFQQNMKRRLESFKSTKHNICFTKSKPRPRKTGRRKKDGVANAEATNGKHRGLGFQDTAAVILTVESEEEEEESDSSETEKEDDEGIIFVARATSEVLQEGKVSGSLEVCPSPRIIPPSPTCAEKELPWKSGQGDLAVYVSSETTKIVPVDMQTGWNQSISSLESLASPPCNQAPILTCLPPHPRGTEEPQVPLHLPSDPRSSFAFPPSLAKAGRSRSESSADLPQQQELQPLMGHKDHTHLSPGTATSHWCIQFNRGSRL

[5] = Oral bioavailability in rat; assay type: ADME, organism-based; conditions: in vivo
Procedure, shortened: (§2)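 Rats (n = 3) given a single 10 µmol/kg dose either intra-arterially or orally. Plasma samples analysed by LC/MS/MS. PK parameters are means ± SEM of the three animals.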

[6] = Half life period in rats was determined; assay type: ADME, organism-based; conditions: rat, in vivo; procedure, shortened: as §2
[7] = Plasma clearance in rats was determined; assay type: ADME, organism-based; conditions: rat; procedure, shortened: as §2
[8] = Volume distribution at steady state in rats was determined; assay type: ADME, organism-based; conditions: rat, in vivo; read-out: VSS; procedure, shortened: as §2

Sequence of Sodium/hydrogen exchanger 1 (P19634 whole entry, canonical isoform): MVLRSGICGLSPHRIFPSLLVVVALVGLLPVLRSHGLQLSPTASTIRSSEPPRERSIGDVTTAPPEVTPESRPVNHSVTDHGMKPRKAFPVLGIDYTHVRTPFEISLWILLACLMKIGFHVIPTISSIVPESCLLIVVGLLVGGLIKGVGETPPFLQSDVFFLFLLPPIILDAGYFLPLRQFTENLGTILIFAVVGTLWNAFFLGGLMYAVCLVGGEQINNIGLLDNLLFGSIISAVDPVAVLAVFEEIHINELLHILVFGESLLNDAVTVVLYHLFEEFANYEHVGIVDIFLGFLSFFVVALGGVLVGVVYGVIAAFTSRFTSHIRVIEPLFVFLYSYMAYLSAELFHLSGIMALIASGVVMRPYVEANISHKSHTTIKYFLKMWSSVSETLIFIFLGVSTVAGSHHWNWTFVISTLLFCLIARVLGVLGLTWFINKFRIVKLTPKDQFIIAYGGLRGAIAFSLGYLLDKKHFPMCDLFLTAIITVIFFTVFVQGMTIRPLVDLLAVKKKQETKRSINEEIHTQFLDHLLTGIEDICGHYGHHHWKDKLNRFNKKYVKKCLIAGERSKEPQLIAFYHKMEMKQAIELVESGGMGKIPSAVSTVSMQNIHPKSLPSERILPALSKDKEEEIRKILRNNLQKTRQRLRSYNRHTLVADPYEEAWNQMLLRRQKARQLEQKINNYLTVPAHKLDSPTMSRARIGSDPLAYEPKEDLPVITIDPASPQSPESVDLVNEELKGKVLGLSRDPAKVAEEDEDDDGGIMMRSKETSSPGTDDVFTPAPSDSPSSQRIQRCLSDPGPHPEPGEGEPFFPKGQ

IC50 [1]: 0.006 µM
SMILES: CC1(C)[C@H](C(=O)NC(=N)N)[C@H]1c1cc(Cl)cc(Cl)c1

IC50 [1]: 0.069 µM
SMILES: CC1(C)[C@H](C(=O)N=C(N)N)[C@H]1c1ccccc1

IC50 [1]: 0.005 µM
SMILES: CCc1cc([C@@H]2[C@@H](C(=O)NC(=N)N)C2(C)C)ccc1F

IC50 [1]: 0.032 µM
SMILES: Cc1cc([C@@H]2[C@@H](C(=O)N=C(N)N)C2(C)C)ccc1F

IC50 [2]: > 30 µM
IC50 [3]: 1.8 µM
IC50 [4]: 3.36 µM
bioavailability [5]: 63%
half-life [6]: 3 h
IC50 [1]: 0.009 µM
clearance [7]: 74 mL/min/kg
Vd [8]: 8.6 L/kg
SMILES: CC1(C)[C@H](C(=O)N=C(N)N)[C@H]1c1cccc2c1CCO2

bioavailability [5]: 13%
half-life [6]: 3.4 h
IC50 [1]: 0.04 µM
clearance [7]: 143 mL/min/kg
Vd [8]: 21 L/kg
SMILES: N=C(N)NC(=O)[C@H]1C[C@@H]1c1cc(Cl)ccc1Cl

IC50 [1]: 0.014 µM
SMILES: CC1(C)[C@H](C(=O)NC(=N)N)[C@H]1c1cccc(Cl)c1

IC50 [1]: 0.003 µM
SMILES: CC1(C)[C@H](C(=O)N=C(N)N)[C@H]1c1ccc(F)c(Br)c1

bioavailability [5]: 47%
half-life [6]: 8 h
IC50 [1]: 0.005 µM
clearance [7]: 44 mL/min/kg
Vd [8]: 23 L/kg
SMILES: CC1(C)[C@H](C(=O)N=C(N)N)[C@H]1c1cc(Cl)ccc1Cl

IC50 [1]: 0.017 µM
SMILES: CC(C)c1cc([C@@H]2[C@@H](C(=O)N=C(N)N)C2(C)C)ccc1F

Further lines, the compound ahead of its results:

SMILES: COc1cccc([C@H]2C[C@@H]2C(=O)NC(=N)N)c1
IC50 [1]: 0.54 µM

SMILES: N=C(N)NC(=O)[C@H]1C[C@@H]1c1ccc(Cl)cc1
IC50 [1]: 2.9 µM

SMILES: Cc1cc(-n2cccc2)c(S(C)(=O)=O)cc1C(=O)NC(=N)N [ENIPORIDE]
IC50 [2]: > 30 µM
IC50 [3]: 17 µM
IC50 [4]: > 30 µM
IC50 [1]: 0.38 µM

SMILES: N=C(N)NC(=O)[C@H]1C[C@@H]1c1cccc(Cl)c1
IC50 [1]: 0.28 µM

SMILES: N=C(N)NC(=O)[C@H]1C[C@@H]1c1ccc([N+](=O)[O-])cc1
IC50 [1]: > 30 µM

SMILES: N=C(N)NC(=O)[C@H]1C[C@@H]1c1ccccc1Cl
IC50 [1]: 0.98 µM

SMILES: N=C(N)NC(=O)[C@H]1C[C@@H]1c1ccccc1
IC50 [1]: 3.5 µM

SMILES: N=C(N)NC(=O)[C@H]1C[C@@H]1c1ccc(F)c(Br)c1
IC50 [1]: 0.09 µM

SMILES: N=C(N)NC(=O)[C@H]1C[C@@H]1c1cccc([N+](=O)[O-])c1
IC50 [1]: 1.6 µM

SMILES: CC(C)c1ccc([C@H]2C[C@@H]2C(=O)NC(=N)N)cc1
IC50 [1]: > 30 µM

SMILES: N=C(N)NC(=O)[C@H]1C[C@@H]1c1ccc(F)cc1
IC50 [1]: 1.6 µM

SMILES: CC(C)c1ccc(C(=O)NC(=N)N)cc1S(C)(=O)=O [CARIPORIDE]
IC50 [2]: > 30 µM
IC50 [3]: 62 µM
IC50 [4]: > 30 µM
IC50 [1]: 3.4 µM

SMILES: N=C(N)NC(=O)[C@H]1C[C@@H]1c1cccc2c1CCO2
bioavailability [5]: 49%
half-life [6]: 1.3 h
IC50 [1]: 0.12 µM
clearance [7]: 120 mL/min/kg
Vd [8]: 6 L/kg

SMILES: COc1cccc([C@@H]2[C@@H](C(=O)NC(=N)N)C2(C)C)c1
IC50 [1]: 0.012 µM
